Measurements of several laboratories.
Each line is one published result; the experiments were not run side by side.
Target: Cytochrome P450 1A2 (CYP1A2, Homo sapiens, UniProt P05177)

COc1ccc(Oc2ccc(CN(Cc3ccccc3)Cc3cnc4nc(N)nc(N)c4n3)cc2)cc1 — inhibition (enzyme activity, inhibitor, luciferase; 10 µM): -21.8%
CC1(CO)C(O[C@@H]2O[C@H](C(=O)O)[C@@H](O)[C@H](O)[C@H]2O)CC[C@@]2(C)C1CC[C@]1(C)C2CC=C2[C@H]3CC(C)(C)[C@H](O)[C@@H](O)[C@]3(CO)[C@H](O)C[C@]21C (stereo partly drawn) — IC50 (enzyme activity, inhibitor, mass spectrometry; human, liver microsomes): > 90 µg/mL
N=C(N)N1CC=C(c2coc(C(=O)Nc3ccc(C4=CCN(C(=N)N)CC4)c(F)c3)c2)CC1 — inhibition (enzyme activity, inhibitor; liver microsomes; 10 µM): 0%
COc1ccc(Oc2ccc(CNCc3cnc4nc(N)nc(N)c4n3)cc2)cc1 — inhibition (enzyme activity, inhibitor, luciferase; 10 µM): -5.44%
C=C[C@H]1C[N@@]2CC[C@H]1C[C@@H]2[C@@H](O)c1ccnc2ccc(OC)cc12 — inhibition (enzyme activity, inhibitor; human, liver microsomes; 10 µM): -5%
CON=C(N)c1ccc(-c2ccc(-c3ccc(C(N)=NOC)cc3)o2)cc1 — Km (enzyme activity, substrate): 0.4 µM
Cc1ccc(C(=O)N2CCOC[C@H]2Cc2cccc(-n3nccn3)c2)c(-n2nccn2)c1 — inhibition (enzyme activity, inhibitor; human, liver microsomes; 100 µM): 23%
Cc1cccc(F)c1N1CCC(N2Cc3cn(CC(C)(F)F)nc3N(Cc3ccccc3C(F)(F)F)C2=O)CC1 — IC50 (enzyme activity, inhibitor; human, liver microsomes): > 10 µM
CCc1cc(/C(C)=N/OCc2ccc(C3CCCCC3)c(C(F)(F)F)c2)ccc1CN1CC(C(=O)O)C1 — inhibition (enzyme activity, inhibitor; human, liver microsomes; 200 µM, 20 min): -193%
N=C(N)NCc1ccc(NC(=O)C23CCC(C(=O)Nc4ccc(C5=CCN(C(=N)N)CC5)cc4)(CC2)CC3)cc1 — inhibition (enzyme activity, inhibitor; liver microsomes; 10 µM): 0%
C=CC(=O)Nc1cc(Nc2nccc(Nc3cc(Cl)c(F)cc3C(C)(C)O)n2)c(OC)cc1N1CC[C@@H](N(C)C)C1 — inhibition (enzyme activity, inhibitor; human, liver microsomes; 10 µM): < 20%
Nc1nc(N)c2nc(CNc3ccc(C(=O)N4CCC(C(=O)O)CC4)cc3)cnc2n1 — inhibition (enzyme activity, inhibitor, luciferase; 10 µM): -33.3%
O=C(N[C@H](Cc1c[nH]c2ccccc12)C(=O)Nc1ccncc1)c1ccc(-c2cc(F)ccc2F)cc1F — inhibition (enzyme activity, inhibitor; human, liver microsomes; 1 µM): 3%
CC(=O)N1CCN(c2ccc(OCC3COC(Cn4ccnc4)(c4ccc(Cl)cc4Cl)O3)cc2)CC1 (stereo not drawn) — inhibition (enzyme activity, inhibitor; human, liver microsomes; 1 µM): -6%
COc1ccc(CNC(=O)c2ccc(CNCc3cnc4nc(N)nc(N)c4n3)cc2)cc1OC — inhibition (enzyme activity, inhibitor, luciferase; 10 µM): -18.2%
O=C(Nc1c2c(cc3c1CCC3)CCC2)NS(=O)(=O)/C=C/c1nccs1 — inhibition (enzyme activity, inhibitor; human, liver microsomes; 10 µM, pH 7.4): 9.5%
COc1ccc(CNC(=O)c2ccc(CNCc3cnc4nc(N)nc(N)c4n3)cc2)cc1 — inhibition (enzyme activity, inhibitor, luciferase; 10 µM): -18.9%
N[C@@H](COCc1ccccc1)C(=O)Nc1nc2ccc(OC(F)(F)F)cc2s1 — compound remaining (metabolic stability; human, liver microsomes; 1 µM, 0 h, pH 7.4): 100%
